{
  "source": "paper PMC3253265",
  "about": "(Immunity, 2011)",
  "key": {"[1]": {"tested_on": "42F3 TCR on CD8αβ− 42F3 T cells", "assay_type": "binding", "method_in_brief": "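42F3 hybridoma transfectants supplied the TCR. RBCs were biotinylated with biotin-X-NHS and then bound to streptavidin. Borosilicate beads were cleaned, silanized and reacted with streptavidin-maleimide. Both carried […] biotin-tagged single-chain H2-Ld-peptide complexes, the same ones used for SPR. Flow cytometry measured site densities of TCR on cells and pMHC on RBC or beads. Micropipette adhesion frequency and thermal fluctuation assays were run.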"}, "42F3 T cells [2]": {"tested_on": "42F3 T cells", "assay": "p3A1 antagonist assay", "assay_type": "cell-based", "details": "42F3 T cells stimulated with 100nM p4B3, range of p3A1 concentrations, same APC", "method_in_brief": "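Antagonism assay: 42F3 hybridoma cells were stimulated with an agonist peptide at 100nM. The test peptide was added over a range of concentrations, and IL-2 production was read by ELISA. Anti-CD3 (2C11) and/or native peptide served as IL-2 sensitivity controls. No peptide and an irrelevant H2-Ld MCMV epitope controlled for peptide-independent IL-2.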"}, "42F3 T cells [3]": {"tested_on": "42F3 T cells", "assay_type": "cell-based", "details": "CD8+ and CD8− 42F3 T cell lines, peptide-loaded APCs, up to 100μM peptide"}, "42F3 T cells [4]": {"tested_on": "42F3 T cells", "assay_type": "cell-based", "details": "recombinant H2-L^d-Ig dimers, CD8+ 42F3 T cells, IL-2 release", "method_in_brief": "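CD8+ 42F3 hybridoma transfectants were stimulated with recombinant H2-Ld-Ig dimers loaded with peptide instead of APC-presented peptide. IL-2 release was read by ELISA. Anti-CD3 (2C11) and/or native peptide controlled IL-2 sensitivity. No-peptide and irrelevant H2-Ld MCMV epitope controls covered peptide-independent IL-2.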"}, "42F3 TCR [5]": {"tested_on": "42F3 TCR", "assay": "Fluorescent 42F3-tetramer staining of peptide-loaded APCs", "assay_type": "cell-based", "method_in_brief": "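Tetramers were made by complexing C-terminally biotinylated recombinant 42F3 TCR with PE-labelled streptavidin. They were used to stain peptide-loaded APCs, with fluorescence read by flow cytometry. Staining was compared against SPR-derived 3D affinities of the pMHC ligands.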"}, "42F3 TCR [6]": {"tested_on": "42F3 TCR", "assay": "SPR", "assay_type": "binding, mouse", "details": "sc H2-L^d constructs"}, "42F3 T cells [7]": {"tested_on": "42F3 T cells", "assay": "Fluorescent sc H2-L^d-tetramer staining of 42F3 T cells", "assay_type": "cell-based"}},
  "data": [
    {"sequence": "SPLDSLWWI [p3A1]", "values": [
      {"measurement": "2D-Ackon", "setting": "[1]", "value": "weak"},
      {"measurement": "2D-koff, rank among the peptides", "setting": "[1]; H2-L^d-peptide", "value": "slowest 2D-koff"},
      {"measurement": "effect on agonist (p4B3) induced activation", "setting": "42F3 T cells [2]", "value": "not influenced"},
      {"measurement": "IL-2 response", "setting": "42F3 T cells [3]", "value": "failed to induce a strong IL-2 response"},
      {"measurement": "stimulation of 42F3 T cells by peptide-loaded H2-L^d-Ig dimers", "setting": "42F3 T cells [4]", "value": "failed to stimulate"},
      {"measurement": "42F3-tetramer staining of peptide-loaded APCs", "setting": "42F3 TCR [5]", "value": "stain"},
      {"measurement": "SPR derived 3D affinity (KA), rank among the peptides", "setting": "42F3 TCR [6]", "value": "highest affinity"},
      {"measurement": "H2-L^d-peptide-tetramer staining of 42F3 T cells", "setting": "42F3 T cells [7]", "value": "did not stain"}
    ]}
  ]
}
